# Measured values published in PubChem BioAssay AID504383 (The Scripps Research Institute Molecular Screening Center, 2011).
# Hit rate of the full screen: of about 2,500 compounds, about 1,200 (48%) were called active.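 How the source made its calls: active means mean activation above the low control average plus 3 SD, as set in the primary screen (cut at about 12% in these data); inactive means the rest.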 So high a share suggests a set chosen from earlier hits. The list shows a part of the results.
# Target: Troponin I, cardiac muscle (Homo sapiens) + Troponin T, cardiac muscle (Homo sapiens) + Troponin C, slow skeletal and cardiac muscles (Homo sapiens) (UniProt P19429+P45379+P63316)
# Experiment: cardiac RTF calcium sensitivity activators, confirmation, biochemical, IANBD-TnC fluorescence, triplicate (AID 504383);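 further: 0% = DMSO at 0.472 mM calcium and 100% = DMSO at 2.9 mM calcium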
# Settings: IANBD-labeled cardiac RTF, Ca2+ sensitivity fluorescence; at 7.2 µM; active compounds read high; scaled from EC20 to saturating calcium; tested at EC20 calcium, 0.472 mM
# Summary of the method: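 Test system: labelled regulated thin filament protein complex. Dosing: single nominal compound dose of 7.2 µM. Benchmarks: EC20 and EC100 calcium wells. Read-out basis: fluorescence gain scaled between EC20 and EC100 calcium controls. Probe or stimulus: submaximal calcium at 0.472 mM (EC20). Technique: fluorescence. Times: 15 min compound exposure, 25 °C.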
row,SMILES,activation
1,CC(=O)c1ccc(NC(=O)C2CCCN(S(=O)(=O)c3c(C)[nH]c(=O)[nH]c3=O)C2)cc1 (centres undefined),58.6% (active)
2,C=CCOc1ccc(C2C(C(=O)c3cccs3)=C(O)C(=O)N2c2nnc(C)s2)cc1 (centres undefined),15.5% (active)
3,COc1ccc(S(=O)(=O)N2CCSC2)cc1C,2.98% (inactive)
4,O=C1CCC(=O)N1CC(O)COc1ccccc1 (centres undefined),255% (active)
5,N#C/C(=C/c1ccc(N2CCCCC2)o1)C(=O)Nc1ccc2ccccc2c1,171% (active)
6,Cc1ccc(N=Cc2sc(O)c3ccccc23)c(C)c1,7.52% (inactive)
7,CC(=O)c1ccc(NC(=O)CN2C(=O)/C(=C/C=C/c3ccccc3)SC2=S)cc1,13.7% (active)
8,CCN(CC)c1ccc2cc(-c3nc4ccccc4n3C)c(=O)oc2c1,6.19% (inactive)
9,COC(=O)c1cc2c(cc1NC(=O)CSCCc1ccccn1)OCO2,7.4% (inactive)
10,COc1ccccc1/C=C/C=C1\Oc2c(ccc(O)c2CN2CCN(CCO)CC2)C1=O,41.9% (active)
11,COc1cc(/C=C(\C#N)c2nc3ccccc3o2)ccc1O,3.75% (inactive)
12,CCC(CC)NC(=O)Nc1ccccc1C,7.62% (inactive)
13,O=C(Cn1c(=O)oc2cc(S(=O)(=O)N3CCCC3)ccc21)N1CCc2ccccc2C1,10.4% (inactive)
14,Cc1ccccc1N(CC(N)=O)S(C)(=O)=O,4.33% (inactive)
15,COc1cccc(C2CC(c3ccccc3)n3ncnc3N2)c1 (centres undefined),19.8% (active)
16,Cc1c2ccccc2nc2c(F)c(N(C)C)c(F)c(F)c12,19.2% (active)
17,CCOC(=O)C1C(=O)NC(SCC(N)=O)=C(C#N)C1c1ccccc1OCC (centres undefined),2.57% (inactive)
18,CCOc1ccc(NC(=O)C2CCN(S(=O)(=O)c3cccnc3)CC2)cc1,0.88% (inactive)
19,CCN(CC)CC(C(=O)N(CC)CC)P(=O)(c1ccccc1)c1ccccc1 (centres undefined),6.63% (inactive)
20,COc1ccc(NC(=O)c2cccc(-c3ccc(O)cc3)c2)cn1,2.76% (inactive)
21,Cc1nc(NC(=O)c2ccccc2[N+](=O)[O-])sc1C(=O)N(C)C,11.2% (inactive)
22,CCOC(=O)/C(C#N)=C\C=C1C=CN(C)C=C1,8.19% (inactive)
23,COc1ccc(N2C(=O)C3C(C2=O)C(C(=O)c2ccc(Cl)cc2)N2CCCC32)cc1 (centres undefined),8.37% (inactive)
24,O=c1c(/C=C(\O)c2ccc(F)cc2)nc2ccccc2n1-c1ccccc1,6.91% (inactive)
25,N#CC1=C(N)OC2=C(CC/C2=C\c2ccccc2Cl)C1c1ccccc1Cl (centres undefined),317% (active)

row,SMILES,activation
1,COc1ccc(C)cc1NC(=O)CC1COc2ccccc2O1 (centres undefined),8.38% (inactive)
2,O=C(Nc1ccc2c(c1)OCCO2)c1cccc(Cl)c1Cl,77.8% (active)
3,COc1ccc(N2CC(C(=O)Nc3nc(-c4ccccc4)c(C(C)=O)s3)CC2=O)c(OC)c1 (centres undefined),12.4% (active)
4,C=CCn1c(SCC(=O)Nc2nccs2)nnc1-c1ccco1,7.96% (inactive)
5,CN(C)c1ccc(/C=C(/C#N)C(=O)Nc2nc3c(s2)CCN(Cc2ccccc2)C3)cc1,10.5% (inactive)
6,COc1ccc(OCCNC(=O)c2ccc(C)cc2)cc1,28.4% (active)
7,CS(=O)(=O)N(CC(=O)N/N=C/c1ccco1)c1ccccc1Br,116% (active)
8,CN(C)c1ccc(C=C2SC(=S)NC2=O)cc1,11.7% (active)
9,CCn1c(O)c(/C=N/N=C/c2ccc(OC)cc2)c2cc(C3=NNC(=O)CC3)ccc21,20.9% (active)
10,CC(OC(=O)/C(C#N)=C/c1ccc(N(C)C)cc1)C(=O)N(C)c1ccccc1 (centres undefined),17.5% (active)
11,Cc1cc2nc3c(=O)[nH]c(=O)[nH]c3nc2c([N+](=O)[O-])c1N,2.96% (inactive)
12,COc1ccc(CCNC(=O)c2ccccc2OCc2c(C)noc2C)cc1,7.09% (inactive)
13,S=C1NC2=C(CCCC2=C2SCCCS2)C(c2ccccc2)N1 (centres undefined),23.6% (active)
14,CC(COC(=O)c1ccccc1)(COC(=O)c1ccccc1)/[N+]([O-])=C/c1ccccc1,32% (active)
15,N#CCC(=O)N/N=C/c1ccc(N2N=C(c3ccccc3)CC2c2ccccc2)cc1 (centres undefined),8.4% (inactive)
16,C=C(C)c1sc(-c2ccc(Cl)cc2)nc1C,1.76% (inactive)
17,Cc1cc2c(cc1S(=O)(=O)CCC(=O)NCCc1ccccc1)OCC(=O)N2,32.7% (active)
18,O=S1(=O)CCOC[C@H](CC2CCCCC2)N1Cc1ccccc1,3.3% (inactive)
19,FC(F)(F)c1cccc(-c2nc(COc3ccc(Cl)cc3Cl)no2)c1,5570% (active)
20,COc1ccc(C2c3ccc(O)cc3Oc3ncn(Cc4ccccc4)c(=N)c32)cc1OC (centres undefined),2.66% (inactive)
21,Cc1ccc(Cl)c2c(N=Nc3ccccc3)c(O)[nH]c12,14.7% (active)
22,CCOC(=O)Cn1c(=O)c(-c2cc(Br)ccc2N)nc2ccccc21,16.6% (active)
23,CCN(CC)c1ccc(C=C2SC(=S)NC2=O)cc1,57.9% (active)
24,Cc1cc(NC(=O)CCC(=O)N(CCC(C)C)C(C(=O)NC2CCCC2)c2cccnc2)no1 (centres undefined),3.5% (inactive)
25,C=CCOc1ccc(C2OC34CCCCC3C(C#N)(C#N)C2(C#N)C(=N)O4)cc1 (centres undefined),11.3% (inactive)

row,SMILES,activation
1,Cc1cc(C(=O)NNC(=S)Nc2ccccc2C)cs1,15.8% (active)
2,COC(=O)C1CCN(C(=O)CN2C(=O)c3ccccc3S2(=O)=O)CC1,2170% (active)
3,COC(=O)C/C(O)=C(/N=Nc1cccc(C(F)(F)F)c1)C(=O)OC,9.06% (inactive)
4,Cc1[nH]c(C)c(S(=O)(=O)N2c3ccccc3CC2C)c1C(=O)N1CCCCC1 (centres undefined),137% (active)
5,O=C1c2ccccc2-c2onc3ccc(N4CCCC4)c1c23,9.75% (inactive)
6,O=C(Nc1ccccc1OC(=O)c1ccccc1)c1ccccc1,235% (active)
7,COC(=O)[C@H](Cc1ccccc1)NC(=O)Nc1ccc(OC)cc1,4.56% (inactive)
8,COc1ccc(/C=N/NC(=O)c2cccnc2)cc1CN1CCOCC1,36.1% (active)
9,CN1c2ccc(C=O)c3c(C=O)ccc(c23)N(C)C1(C)C,1.58% (inactive)
10,Cc1c(O)c2c3c(cccc3c1O)C(=O)N(c1ccccc1)C2=O,67.4% (active)
11,NC(=O)NC(=O)COC(=O)c1cccc(NS(=O)(=O)/C=C/c2ccccc2)c1,38.6% (active)
12,COc1ccc(N=Cc2sc(O)c3ccccc23)cc1,152% (active)
13,COc1ccc(-n2c(O)c(/C=N/NS(=O)(=O)c3cccc([N+](=O)[O-])c3)c3ccccc3c2=O)cc1OC,9.84% (inactive)
14,CC1(C)CC(N2CCCC2)=CC(=[N+]2CCCCC2)C1,16% (active)
15,CN(C)c1ccc(/C=N/N(CCO)C2=NS(=O)(=O)c3ccccc32)cc1,13.5% (active)
16,COc1ccc(-c2nnc(SCC(=O)c3ccc[nH]3)n2-c2ccccc2)cc1,15.9% (active)
17,COc1ccc(Cl)cc1NC(=O)CN(C)C(=O)COc1ccccc1F,4.03% (inactive)
18,CC1(OC(=O)CCc2ccccc2)C(=O)C=C2C=C(c3ccc(C#N)cc3)N(C3CCCC3)C=C2C1=O (centres undefined),5.7% (inactive)
19,Cc1cc2cc(C=C(C#N)C#N)c(Cl)nc2cc1C,1.28% (inactive)
20,COc1ccccc1C(=O)Nc1ccc(OC(C)C(=O)N2CCOCC2)cc1 (centres undefined),2020% (active)
21,CC1CC(C)CN(CCOCCSc2ccccc2)C1 (centres undefined),76.1% (active)
22,CC(=O)c1cc(NC(=O)c2ccc(C)cc2)c(=O)oc1/C=C/N(C)C,54.1% (active)
23,O=C(c1cn(-c2ccccc2)nc1-c1ccc(Br)cc1)N1CCOCC1,16.9% (active)
24,COc1ccc(N2C(N)=NC(N)=NC2(C)C)cc1,1.33% (inactive)
25,O=C(NCc1ccccc1)C1=C[C@H](C2CC2)C[C@H](OCc2ccc(CO)cc2)O1,-0.14% (inactive)

row,SMILES,activation
1,COc1cc(/C=C(\C#N)c2nc3ccccc3s2)ccc1OCC(=O)Nc1ccccc1,92.9% (active)
2,CN1C=CC2=C(C#N)C(N)C(C#N)(C#N)[C@H](c3ccccc3)[C@H]2C1 (some centres undefined),6.1% (inactive)
3,O=C(O)C1CC(O)CN1C(=O)c1ccco1 (centres undefined),5.9% (inactive)
4,COc1cc(/C=C(/C#N)C(=O)NCCCc2ccccc2)ccc1OCC(=O)O,11.5% (inactive)
5,CCC(C)n1ncn(-c2ccc(N3CCN(c4ccc(OCC5COC(Cn6cncn6)(c6ccc(Cl)cc6Cl)O5)cc4)CC3)cc2)c1=O (centres undefined),390% (active)
6,Cn1nc([N+](=O)[O-])c(C(C#N)c2ccccn2)c(Cl)c1=O (centres undefined),8.7% (inactive)
7,Cc1ccc(C(=O)NCC(=O)OCC(=O)c2ccc(Cl)s2)cc1,232% (active)
8,Cc1ccsc1/C=C/C1=Cc2c(sc(NC(=O)CSc3n[nH]c(N)n3)c2C#N)C(C)(C)C1,6.84% (inactive)
9,S=C(Nc1cc(Cl)ccc1Oc1ccccc1)N1CCN(c2ccccn2)CC1,102% (active)
10,CCN1/C(=C\C=C(C(C)=O)C(C)=O)Sc2ccccc21,9.03% (inactive)
11,COc1ccc(Nc2nc3ccc(C)cc3cc2C#N)c(OC)c1,3.9% (inactive)
12,Nc1ccc(S(N)(=O)=O)cc1N,600% (active)
13,CCn1cc(Cl)c(C(=O)NNC(=O)CCn2cc([N+](=O)[O-])cn2)n1,23.9% (active)
14,Cc1ccc(OCCCC(=O)NC2CCCCC2)cc1,4.78% (inactive)
15,CN1Cc2c(N)cccc2C(c2ccccc2)C1 (centres undefined),-1.03% (inactive)
16,CN(C)CCNc1ccc2ncn3c4ccc(O)cc4c(=O)c1c23,11.4% (inactive)
17,O=C(CSc1ccc(-c2cccs2)nn1)N1CCCCC1,0.96% (inactive)
18,Cc1ccc(CC2C(=O)N(c3ccc(C)cc3)C(=O)C2C)cc1 (centres undefined),7.76% (inactive)
19,CCCCCC(C)NC(=S)NC(=O)c1cc(S(=O)(=O)N2CCOCC2)ccc1C (centres undefined),6.76% (inactive)
20,CCOCCCNS(=O)(=O)c1ccc(NC(=O)c2ccc(OC)c([N+](=O)[O-])c2)cc1,9.02% (inactive)
21,Nc1nc(NCCCN2CCOCC2)nc(Nc2cccc(Cl)c2)c1[N+](=O)[O-],5.57% (inactive)
22,O=C(NCC1CCCO1)c1ccc2c(c1)C(=O)N(c1cccc([N+](=O)[O-])c1)C2=O (centres undefined),31.3% (active)
23,COCCOC(=O)/C(=C/c1ccc(OC(=O)c2ccccc2)cc1)C(C)=O,8.35% (inactive)
24,COc1cc(/C=C/C(O)=C/C(=O)/C=C/c2ccc(O)cc2)ccc1O,8.41% (inactive)
